Reference: ChEMBL document CHEMBL1828506, “New fluorine-containing hydrazones active against MDR-tuberculosis” (Eur J Med Chem, 2011)
≈ marks a conversion by molar mass, not a printed value.

Tests used:
[1] = tested on: Mycobacterium tuberculosis; test: Antimycobacterial activity against multidrug-resistant Mycobacterium tuberculosis A8 241 after 28 days by colony forming unit determination; type: functional; conditions: A8 241, 672 h
Method in brief: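 Compounds added to Sula liquid medium as DMSO solutions (DMSO at most 2%), incubated at 37 °C for 28 days. MIC is the lowest concentration giving visible growth inhibition. Activity was confirmed by CFU counts after subculture onto drug-free Löwenstein-Jensen solid medium.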

[2] = Selectivity index, ratio of IC50 for human HepG2 cells to MIC for multidrug-resistant Mycobacterium tuberculosis A8 241; type: functional

| Structure (SMILES) | MIC [1] | Selectivity Index [2] |
| --- | --- | --- |
| O=C(N/N=C/Nc1ccc(C(=O)O)c(O)c1)c1ccc(C(F)(F)F)cc1 | 0.5 µg/mL (≈ 1.36 µM) |  |
| O=C(N/N=C/Nc1ccc(C(=O)O)c(O)c1)c1cccc(C(F)(F)F)c1 | 0.5 µg/mL (≈ 1.36 µM) |  |
| O=C(N/N=C/Nc1ccc(C(=O)O)c(O)c1)c1ccc(F)cc1 | 0.5 µg/mL (≈ 1.58 µM) |  |
| O=C(N/N=C/Nc1ccc(C(=O)O)c(O)c1)c1cccc(F)c1 | 0.5 µg/mL (≈ 1.58 µM) | 592.64 |
| O=C(O)c1ccc(N/C=N/NC(=O)c2ccccc2F)cc1O | 0.5 µg/mL (≈ 1.58 µM) | 767.77 |
| O=C(N/N=C/N1CCN(c2cc3c(cc2F)c(=O)c(C(=O)O)cn3C2CC2)CC1)c1ccc(C(F)(F)F)cc1 | 0.5 µg/mL (≈ 0.917 µM) | 378.41 |
| O=C(N/N=C/N1CCN(c2cc3c(cc2F)c(=O)c(C(=O)O)cn3C2CC2)CC1)c1cccc(C(F)(F)F)c1 | 0.5 µg/mL (≈ 0.917 µM) | 351.15 |
| O=C(N/N=C/N1CCN(c2cc3c(cc2F)c(=O)c(C(=O)O)cn3C2CC2)CC1)c1ccc(F)cc1 | 0.5 µg/mL (≈ 1.01 µM) | 1268.58 |
| O=C(N/N=C/N1CCN(c2cc3c(cc2F)c(=O)c(C(=O)O)cn3C2CC2)CC1)c1cccc(F)c1 | 0.5 µg/mL (≈ 1.01 µM) | 804.76 |
| CCn1cc(C(=O)O)c(=O)c2cc(F)c(N3CCN(/C=N/NC(=O)c4ccc(C(F)(F)F)cc4)CC3)cc21 | 5 µg/mL (≈ 9.37 µM) | 3.98 |
| CCn1cc(C(=O)O)c(=O)c2cc(F)c(N3CCN(/C=N/NC(=O)c4cccc(F)c4)CC3)cc21 | 5 µg/mL (≈ 10.3 µM) | 38 |
| Nc1ccc(C(=O)O)c(O)c1 [AMINOSALICYLIC ACID] | 0.25 µg/mL (≈ 1.63 µM) |  |
| O=C(O)c1cn(C2CC2)c2cc(N3CCNCC3)c(F)cc2c1=O [CIPROFLOXACIN] | 1.5 µg/mL (≈ 4.53 µM) | 110.37 |
| NNC(=O)c1ccncc1 [ISONIAZID] | 1 µg/mL (≈ 7.29 µM) |  |
| CCn1cc(C(=O)O)c(=O)c2cc(F)c(N3CCNCC3)cc21 [NORFLOXACIN] | 10 µg/mL (≈ 31.3 µM) | 15.87 |
